Data from ChEMBL document CHEMBL5303300, “EUbOPEN Chemogenomics Library - Multiplex” (2023).
Where “and” joins values, the source holds several entries; their conditions need not be identical. Identical values can stand only once.

System: HEK-293T
Assay: Multiplex assay against HEK293T
Assay type: toxicity, cell-based
Settings: human, number of replicates 2
How it was run: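 Live cells carried four stains from seeding: Hoechst33342, BioTracker Green Microtubule Cytoskeleton Dye, MitoTracker Red and Annexin V Alexa Fluor 680. They were imaged on a CQ1 microscope at 37°C and 5% CO2 after compound addition. Using CellPathfinder machine-learning gating, cells were split into Hoechst high-intensity objects or normal cells, normal cells into healthy, pyknosed or fragmented nuclei, and pyknosed cells into mitotic or apoptotic; tubulin, mitochondrial-mass and membrane-permeability phenotypes are per cents of healthy-nucleus cells.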

[1] = 12 h, 1 µM, compound concentration 1 uM
[2] = 12 h, 10 µM, compound concentration 10 uM
[3] = 24 h, 1 µM, compound concentration 1 uM
[4] = 24 h, 10 µM, compound concentration 10 uM
[5] = 48 h, 1 µM, compound concentration 1 uM
[6] = 48 h, 10 µM, compound concentration 10 uM

CN[C@@H]1CC[C@@H](c2ccc(Cl)c(Cl)c2)c2ccccc21.Cl
Population Apoptotic (%) [1]: 46% and 42%
Population Fragmented Nuclei (%) [1]: 2% and 3%
Population Healthy Nuclei (%) [1]: 84%
Population Hoechst High Intensity Objects (%) [1]: 8% and 7%
Population Membrane Permeable-Phenotype (%) [1]: 3%
Population Mitochondria Different-Phenotype (%) [1]: 21% and 16%
Population Mitotic Cells (%) [1]: 53% and 57%
Population Normal (%) [1]: 91% and 92%
Population Pyknosed Nuclei (%) [1]: 12% and 11%
Population Tubulin-Different-Phenotype (%) [1]: 68% and 66%
Population Apoptotic (%) [2]: 57% and 46%
Population Fragmented Nuclei (%) [2]: 3% and 1%
Population Healthy Nuclei (%) [2]: 81% and 80%
Population Hoechst High Intensity Objects (%) [2]: 6%
Population Membrane Permeable-Phenotype (%) [2]: 1% and 3%
Population Mitochondria Different-Phenotype (%) [2]: 48% and 54%
Population Mitotic Cells (%) [2]: 42% and 53%
Population Normal (%) [2]: 93%
Population Pyknosed Nuclei (%) [2]: 15% and 17%
Population Tubulin-Different-Phenotype (%) [2]: 96%
Population Apoptotic (%) [3]: 41% and 38%
Population Fragmented Nuclei (%) [3]: 3% and 4%
Population Healthy Nuclei (%) [3]: 88%
Population Hoechst High Intensity Objects (%) [3]: 8%
Population Membrane Permeable-Phenotype (%) [3]: 3% and 2%
Population Mitochondria Different-Phenotype (%) [3]: 10%
Population Mitotic Cells (%) [3]: 58% and 61%
Population Normal (%) [3]: 91%
Population Pyknosed Nuclei (%) [3]: 8% and 7%
Population Tubulin-Different-Phenotype (%) [3]: 42% and 45%
Population Apoptotic (%) [4]: 66% and 59%
Population Fragmented Nuclei (%) [4]: 4% and 2%
Population Healthy Nuclei (%) [4]: 78% and 81%
Population Hoechst High Intensity Objects (%) [4]: 7% and 11%
Population Membrane Permeable-Phenotype (%) [4]: 2%
Population Mitochondria Different-Phenotype (%) [4]: 63% and 59%
Population Mitotic Cells (%) [4]: 33% and 40%
Population Normal (%) [4]: 92% and 88%
Population Pyknosed Nuclei (%) [4]: 16% and 15%
Population Tubulin-Different-Phenotype (%) [4]: 94%
Population Apoptotic (%) [5]: 14% and 15%
Population Fragmented Nuclei (%) [5]: 11% and 10%
Population Healthy Nuclei (%) [5]: 84% and 86%
Population Hoechst High Intensity Objects (%) [5]: 10% and 9%
Population Membrane Permeable-Phenotype (%) [5]: 4%
Population Mitochondria Different-Phenotype (%) [5]: 1%
Population Mitotic Cells (%) [5]: 85% and 84%
Population Normal (%) [5]: 89% and 90%
Population Pyknosed Nuclei (%) [5]: 3%
Population Tubulin-Different-Phenotype (%) [5]: 18% and 23%
Population Apoptotic (%) [6]: 58% and 75%
Population Fragmented Nuclei (%) [6]: 5%
Population Healthy Nuclei (%) [6]: 84% and 83%
Population Hoechst High Intensity Objects (%) [6]: 8% and 13%
Population Membrane Permeable-Phenotype (%) [6]: 2% and 3%
Population Mitochondria Different-Phenotype (%) [6]: 29% and 34%
Population Mitotic Cells (%) [6]: 41% and 24%
Population Normal (%) [6]: 91% and 86%
Population Pyknosed Nuclei (%) [6]: 9% and 11%
Population Tubulin-Different-Phenotype (%) [6]: 76% and 87%

COCCN1CCN(CCn2ccc(Nc3ncc4c(n3)-c3c(nn(C)c3-c3ccccc3)C[C@H]4C)n2)CC1
Population Apoptotic (%) [1]: 55% and 57%
Population Fragmented Nuclei (%) [1]: 2% and 5%
Population Healthy Nuclei (%) [1]: 86% and 79%
Population Hoechst High Intensity Objects (%) [1]: 14% and 13%
Population Membrane Permeable-Phenotype (%) [1]: 3%
Population Mitochondria Different-Phenotype (%) [1]: 44% and 55%
Population Mitotic Cells (%) [1]: 44% and 42%
Population Normal (%) [1]: 85% and 86%
Population Pyknosed Nuclei (%) [1]: 11% and 15%
Population Tubulin-Different-Phenotype (%) [1]: 73% and 85%
Total Cell Count [1]: 402 and 361
Population Apoptotic (%) [2]: 66% and 76%
Population Fragmented Nuclei (%) [2]: 5%
Population Healthy Nuclei (%) [2]: 76% and 78%
Population Hoechst High Intensity Objects (%) [2]: 21% and 20%
Population Membrane Permeable-Phenotype (%) [2]: 2%
Population Mitochondria Different-Phenotype (%) [2]: 65% and 76%
Population Mitotic Cells (%) [2]: 33% and 23%
Population Normal (%) [2]: 78% and 79%
Population Pyknosed Nuclei (%) [2]: 18% and 16%
Population Tubulin-Different-Phenotype (%) [2]: 94% and 95%
Total Cell Count [2]: 332 and 297
Population Apoptotic (%) [3]: 48% and 64%
Population Fragmented Nuclei (%) [3]: 7% and 3%
Population Healthy Nuclei (%) [3]: 86% and 90%
Population Hoechst High Intensity Objects (%) [3]: 15% and 17%
Population Membrane Permeable-Phenotype (%) [3]: 1% and 2%
Population Mitochondria Different-Phenotype (%) [3]: 30% and 33%
Population Mitotic Cells (%) [3]: 52% and 35%
Population Normal (%) [3]: 84% and 82%
Population Pyknosed Nuclei (%) [3]: 6%
Population Tubulin-Different-Phenotype (%) [3]: 74% and 75%
Total Cell Count [3]: 473 and 331
Population Apoptotic (%) [4]: 71% and 78%
Population Fragmented Nuclei (%) [4]: 5% and 2%
Population Healthy Nuclei (%) [4]: 72% and 83%
Population Hoechst High Intensity Objects (%) [4]: 25% and 24%
Population Membrane Permeable-Phenotype (%) [4]: 1% and 2%
Population Mitochondria Different-Phenotype (%) [4]: 71% and 75%
Population Mitotic Cells (%) [4]: 28% and 21%
Population Normal (%) [4]: 74% and 75%
Population Pyknosed Nuclei (%) [4]: 22% and 14%
Population Tubulin-Different-Phenotype (%) [4]: 90% and 92%
Total Cell Count [4]: 250 and 217
Population Apoptotic (%) [5]: 73% and 30%
Population Fragmented Nuclei (%) [5]: 12% and 8%
Population Healthy Nuclei (%) [5]: 84% and 87%
Population Hoechst High Intensity Objects (%) [5]: 27% and 18%
Population Membrane Permeable-Phenotype (%) [5]: 4% and 2%
Population Mitochondria Different-Phenotype (%) [5]: 5% and 10%
Population Mitotic Cells (%) [5]: 26% and 70%
Population Normal (%) [5]: 72% and 81%
Population Pyknosed Nuclei (%) [5]: 3% and 4%
Population Tubulin-Different-Phenotype (%) [5]: 63% and 68%
Total Cell Count [5]: 864 and 570
Population Apoptotic (%) [6]: 66%
Population Fragmented Nuclei (%) [6]: 7% and 6%
Population Healthy Nuclei (%) [6]: 89% and 82%
Population Hoechst High Intensity Objects (%) [6]: 24% and 20%
Population Membrane Permeable-Phenotype (%) [6]: 0% and 4%
Population Mitochondria Different-Phenotype (%) [6]: 49% and 51%
Population Mitotic Cells (%) [6]: 33%
Population Normal (%) [6]: 75% and 79%
Population Pyknosed Nuclei (%) [6]: 3% and 10%
Population Tubulin-Different-Phenotype (%) [6]: 86% and 82%
Total Cell Count [6]: 245 and 220
